In brackets after ≈: the same amount, converted by molar mass.
How the values were obtained:
Homo sapiens [1] = species: Homo sapiens; test: Inhibition of P-gp-mediated paclitaxel resistance in human LCC6MDR cells assessed as fold decrease in paclitaxel IC50 for cytotoxic activity at 1 uM after 5 days by MTS assay relative to parental cells; format: cell-based
Homo sapiens [2] = species: Homo sapiens; test: Inhibition of P-gp-mediated paclitaxel resistance in human LCC6MDR cells assessed as fold decrease in paclitaxel IC50 for cytotoxic activity at 0.5 uM after 5 days by MTS assay relative to parental cells; format: cell-based
MDR = test: Cytotoxicity against human MDA435/LCC6MDR cells expressing MDR after 72 hrs; format: functional, cell-based
In short: (§1)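 Cells seeded at 1 × 10⁴ per well in supplemented DMEM and given graded doses of dimer for 72 h at 37 °C, 5% CO₂. Survival measured and IC50 derived. N = 1–3 independent experiments, mean ± SEM.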

[3] = Cytotoxicity against human LCC-6 cells after 72 hrs; format: functional, cell-based; conditions: LCC-6, 72 h; in short: as §1
L929 = test: Cytotoxicity against mouse L929 cells after 72 hrs; format: cell-based; conditions: L929, 72 h; in short: as §1
[4] = Reversal of P-gp-mediated vinblastin-resistance in human LCC6MDR cells after 5 days by MTS assay; format: cell-based; conditions: 120 h
[5] = Reversal of P-gp-mediated vincristine-resistance in human LCC6MDR cells after 5 days by MTS assay; format: cell-based; conditions: 120 h
[6] = Reversal of P-gp-mediated doxorubicin-resistance in human LCC6MDR cells after 5 days by MTS assay; format: cell-based; conditions: 120 h
[7] = Reversal of P-gp-mediated mitoxantrone-resistance in human LCC6MDR cells after 5 days by MTS assay; format: cell-based; conditions: 120 h
[8] = Reversal of P-gp-mediated daunorubicin-resistance in human LCC6MDR cells after 5 days by MTS assay; format: cell-based; conditions: 120 h
[9] = Therapeutic index, ratio of IC50 for L929 cells to EC50 for reversing paclitaxel resistance in human MDA435/LCC6MDR cells; format: cell-based; conditions: L929 cells (IC50) and MDA435/LCC6MDR cells (EC50)
[10] = biological target: Multidrug resistance-associated protein 1 (Homo sapiens, UniProt P33527); test: Inhibition of MRP1-mediated doxorubicin resistance in human 2008/MRP1 cells assessed as fold decrease in doxorubicin IC50 for cytotoxic activity at 0.5 uM after 5 days by MTS assay relative to parental cell; format: cell-based; conditions: 2008/mrp1, 120 h
Chain of Multidrug resistance-associated protein 1 (P33527 whole entry): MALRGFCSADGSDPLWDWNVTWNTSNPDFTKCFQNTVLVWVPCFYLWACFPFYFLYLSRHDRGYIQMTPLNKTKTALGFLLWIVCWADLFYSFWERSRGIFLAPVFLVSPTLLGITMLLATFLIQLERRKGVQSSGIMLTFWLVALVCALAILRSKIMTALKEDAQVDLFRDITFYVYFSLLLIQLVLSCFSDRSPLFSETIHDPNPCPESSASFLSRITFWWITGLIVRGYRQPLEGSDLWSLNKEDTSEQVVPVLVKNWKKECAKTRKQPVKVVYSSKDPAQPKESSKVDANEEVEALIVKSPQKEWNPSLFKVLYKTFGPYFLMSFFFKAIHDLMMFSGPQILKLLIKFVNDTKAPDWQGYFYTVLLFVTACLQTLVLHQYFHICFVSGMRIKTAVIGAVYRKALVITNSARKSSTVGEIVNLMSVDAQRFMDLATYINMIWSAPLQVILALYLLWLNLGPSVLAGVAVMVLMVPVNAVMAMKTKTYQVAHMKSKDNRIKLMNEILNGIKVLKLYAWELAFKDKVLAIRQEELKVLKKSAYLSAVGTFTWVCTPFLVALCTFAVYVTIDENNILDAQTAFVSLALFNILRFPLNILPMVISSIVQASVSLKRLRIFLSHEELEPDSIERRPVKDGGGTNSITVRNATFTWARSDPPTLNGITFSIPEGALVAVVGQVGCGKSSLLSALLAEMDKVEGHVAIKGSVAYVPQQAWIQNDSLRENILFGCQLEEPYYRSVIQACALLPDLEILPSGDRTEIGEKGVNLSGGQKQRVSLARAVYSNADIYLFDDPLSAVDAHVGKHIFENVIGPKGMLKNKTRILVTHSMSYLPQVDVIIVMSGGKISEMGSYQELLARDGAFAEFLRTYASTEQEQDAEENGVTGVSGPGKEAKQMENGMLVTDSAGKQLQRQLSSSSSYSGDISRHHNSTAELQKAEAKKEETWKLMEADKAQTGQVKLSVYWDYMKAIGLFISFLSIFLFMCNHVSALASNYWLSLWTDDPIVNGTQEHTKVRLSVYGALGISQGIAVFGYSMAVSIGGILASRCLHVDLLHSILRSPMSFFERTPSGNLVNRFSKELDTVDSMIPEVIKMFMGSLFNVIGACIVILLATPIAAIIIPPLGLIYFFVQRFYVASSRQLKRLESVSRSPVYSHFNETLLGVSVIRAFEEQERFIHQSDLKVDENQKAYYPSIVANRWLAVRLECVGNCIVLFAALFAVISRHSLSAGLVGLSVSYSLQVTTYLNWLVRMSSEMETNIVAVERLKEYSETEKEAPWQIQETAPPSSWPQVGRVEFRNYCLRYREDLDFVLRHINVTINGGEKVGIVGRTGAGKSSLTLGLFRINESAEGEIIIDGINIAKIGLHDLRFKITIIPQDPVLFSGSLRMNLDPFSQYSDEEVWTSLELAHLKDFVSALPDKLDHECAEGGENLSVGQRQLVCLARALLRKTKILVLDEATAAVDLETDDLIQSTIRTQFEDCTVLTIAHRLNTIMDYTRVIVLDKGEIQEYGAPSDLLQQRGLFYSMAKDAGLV

[11] = biological target: T1, Broad substrate specificity ATP-binding cassette transporter ABCG2 (Homo sapiens, UniProt Q9UNQ0); test: Inhibition of BCRP-mediated topotecan resistance in human HEK293/R2 cells assessed as fold decrease in topotecan IC50 for cytotoxic activity at 0.5 uM after 5 days by MTS assay relative to parental cell; format: cell-based; conditions: hek293/r2, 120 h
T1 sequence (Q9UNQ0 whole entry): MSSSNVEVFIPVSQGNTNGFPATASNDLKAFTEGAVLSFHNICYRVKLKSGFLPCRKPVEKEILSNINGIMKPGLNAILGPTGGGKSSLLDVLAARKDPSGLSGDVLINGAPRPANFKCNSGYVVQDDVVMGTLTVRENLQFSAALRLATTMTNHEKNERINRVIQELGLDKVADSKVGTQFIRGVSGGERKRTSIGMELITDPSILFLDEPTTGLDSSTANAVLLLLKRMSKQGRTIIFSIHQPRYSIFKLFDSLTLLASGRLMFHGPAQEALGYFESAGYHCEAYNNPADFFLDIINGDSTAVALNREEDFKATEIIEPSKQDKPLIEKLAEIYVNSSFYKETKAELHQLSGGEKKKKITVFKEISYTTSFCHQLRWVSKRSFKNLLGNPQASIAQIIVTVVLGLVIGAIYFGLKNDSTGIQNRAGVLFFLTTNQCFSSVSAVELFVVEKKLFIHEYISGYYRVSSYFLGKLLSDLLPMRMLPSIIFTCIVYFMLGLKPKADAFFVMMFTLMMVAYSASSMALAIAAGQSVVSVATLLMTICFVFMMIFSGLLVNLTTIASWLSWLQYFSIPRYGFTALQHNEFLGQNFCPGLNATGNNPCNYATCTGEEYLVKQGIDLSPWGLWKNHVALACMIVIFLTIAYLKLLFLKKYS
In short: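 Viability read by MTS. Topotecan IC50 taken from dose-response curves. Fold change = IC50 without modulator / IC50 with modulator. Parental HEK293/pcDNA3.1 tested for reference. N = 2−4 independent experiments, mean ± SEM.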

P-gp (ABCB1) = P-gp (ABCB1) (Homo sapiens, UniProt P08183); test: Increase in human P-gp ATPase activity at 200 uM by luciferase assay relative to basal level; conditions: read-out: FC
Chain of P-gp (ABCB1) (P08183 whole entry): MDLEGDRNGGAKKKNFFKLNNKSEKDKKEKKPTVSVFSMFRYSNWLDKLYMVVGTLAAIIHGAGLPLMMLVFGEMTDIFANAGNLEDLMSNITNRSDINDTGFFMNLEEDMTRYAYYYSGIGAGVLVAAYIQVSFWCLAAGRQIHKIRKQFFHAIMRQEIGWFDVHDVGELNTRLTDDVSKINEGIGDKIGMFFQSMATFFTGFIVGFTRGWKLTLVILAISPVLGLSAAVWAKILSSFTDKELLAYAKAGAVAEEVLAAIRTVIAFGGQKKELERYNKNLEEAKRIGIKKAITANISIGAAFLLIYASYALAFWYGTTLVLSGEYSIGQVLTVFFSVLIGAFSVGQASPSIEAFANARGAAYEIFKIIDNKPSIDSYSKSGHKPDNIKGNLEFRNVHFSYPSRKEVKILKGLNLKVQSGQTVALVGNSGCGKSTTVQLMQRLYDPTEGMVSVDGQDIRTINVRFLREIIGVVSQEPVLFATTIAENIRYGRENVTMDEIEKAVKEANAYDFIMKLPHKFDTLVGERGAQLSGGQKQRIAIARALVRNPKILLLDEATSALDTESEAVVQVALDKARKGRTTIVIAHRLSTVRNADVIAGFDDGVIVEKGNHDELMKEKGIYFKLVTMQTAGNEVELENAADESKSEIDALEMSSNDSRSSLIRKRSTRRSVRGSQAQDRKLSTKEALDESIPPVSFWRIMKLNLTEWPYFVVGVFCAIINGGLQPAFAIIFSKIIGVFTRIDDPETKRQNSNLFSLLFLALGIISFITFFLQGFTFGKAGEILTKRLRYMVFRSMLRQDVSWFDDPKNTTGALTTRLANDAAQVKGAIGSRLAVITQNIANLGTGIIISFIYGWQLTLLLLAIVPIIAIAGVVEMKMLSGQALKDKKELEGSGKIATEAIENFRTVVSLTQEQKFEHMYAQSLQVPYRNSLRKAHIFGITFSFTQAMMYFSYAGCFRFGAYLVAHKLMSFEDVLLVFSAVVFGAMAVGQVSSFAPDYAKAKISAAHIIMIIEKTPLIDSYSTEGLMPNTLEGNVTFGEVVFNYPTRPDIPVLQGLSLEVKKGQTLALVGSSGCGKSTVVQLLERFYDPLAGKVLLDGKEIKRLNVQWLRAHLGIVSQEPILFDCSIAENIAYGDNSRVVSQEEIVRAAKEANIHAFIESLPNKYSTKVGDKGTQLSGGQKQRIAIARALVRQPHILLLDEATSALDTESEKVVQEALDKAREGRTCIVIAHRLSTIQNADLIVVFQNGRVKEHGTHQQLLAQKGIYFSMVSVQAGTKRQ
In short: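 Human P-gp membrane fraction (about 25 μg) incubated with compound at 200 μM, 0.5% DMSO basal or 100 μM vanadate. Reaction started with 5 mM MgATP, 1 h at 37 °C. Remaining ATP read by luciferase luminescence after 20 min at room temperature. Activity normalized to basal and given as stimulation fold. N = 2.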

[12] = biological target: T2, ATP-dependent translocase ABCB1 (Homo sapiens, UniProt P08183); test: Inhibition of P-gp overexpressed in human MDA435/LCC6MDR cells assessed as accumulation of doxorubicin after 150 mins by fluorescence spectrophotometric analysis; format: cell-based; conditions: 2.5 h
T2 sequence (P08183 whole entry): as above
In short: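 1 × 10⁶ LCC6MDR or LCC6 cells incubated with 20 μM DOX and graded modulator for 150 min at 37 °C, with 0.4% DMSO as negative control. Cells washed and lysed in 0.75 M HCl, 0.2% Triton X-100 in isopropanol. DOX fluorescence read at ex 460/em 610 nm. N = 2–5.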

[13] = biological target: T2, ATP-dependent translocase ABCB1; test: Competitive inhibition of P-gp overexpressed in human MDA435/LCC6MDR cells assessed as accumulation of doxorubicin by Lineweaver-Burk plot analysis; format: cell-based
[14] = biological target: T2, ATP-dependent translocase ABCB1; test: Competitive inhibition of P-gp overexpressed in human MDA435/LCC6MDR cells assessed as accumulation of doxorubicin by Dixon plot analysis; format: cell-based
Homo sapiens [15] = species: Homo sapiens; test: Reduction in P-gp-mediated drug uptake in human MDA435/LCC6MDR cells at 10 uM for 120 mins by HPLC analysis relative to parental cells; format: cell-based
In short: (§2)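 7.5 × 10⁶ LCC6 or LCC6MDR cells in 5 mL DMEM incubated with compound at 10 or 100 μM for 120 min at 37 °C. Cells washed, lysed by freeze–thaw in acetonitrile with 20% formic acid, and processed. Compound quantified by normal-phase HPLC-UV at 315 nm against a chloroform calibration curve of 0.25–25 μg/mL. N = 1–2.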

Homo sapiens [16] = species: Homo sapiens; test: Reduction in P-gp-mediated drug uptake in human MDA435/LCC6MDR cells at 100 uM for 120 mins by HPLC analysis relative to parental cells; format: cell-based; in short: as §2
[17] = Reversal of P-gp-mediated paclitaxel-resistance in human LCC6MDR cells after 5 days by MTS assay; format: cell-based; conditions: 120 h

Structure (SMILES)	Ratio (Homo sapiens [1])	Ratio (Homo sapiens [2])	IC50 (MDR)	IC50 [3]	IC50 (L929)	selectivity ratio [9]	MIC [12]	inhibition (INH) [12]	EC50 [17]	other results
O=c1cc(-c2ccc(OCCOCCN(CCOCCOc3ccc(-c4cc(=O)c5ccccc5o4)cc3)Cc3ccccc3)cc2)oc2ccccc12	139	58.9	> 63000 nM	> 75000 nM	85000 nM	574	0.5 µM (≈ 0.362 µg/mL)	Dose-dependent effect	148 nM	EC50 [4]: 173 nM; EC50 [5]: 179 nM; EC50 [6]: 131 nM; EC50 [7]: 90 nM; EC50 [8]: 95 nM; Ratio [10]: 2.1; Ratio [11]: 3.8; fold induction at 200 µM (P-gp (ABCB1)): 2.7; Ki [13]: 340 nM; Ki [14]: 280 nM; fold change (FC) (Homo sapiens [15]): 1.7; fold change (FC) (Homo sapiens [16]): 2.1
COc1ccc(CCN(C)CCCC(C#N)(c2ccc(OC)c(OC)c2)C(C)C)cc1OC (stereo not given)							8 µM (≈ 3.64 µg/mL)	Dose-dependent effect		
O=c1cc(-c2ccc(OCCOCCN(CCOCCOc3ccc(-c4cc(=O)c5ccccc5o4)cc3)Cc3ccc([N+](=O)[O-])cc3)cc2)oc2ccccc12	128	43.7	> 90000 nM	86800 nM	88000 nM	466			189 nM	
